Consider 38 variants from the RNAGym collection of RNA variant scans (doi:10.1038/s41586-018-0170-7).

First the molecules themselves.
B1: tRNA (parent)
chain: GUUCCGUUGGCGUAAUGGUAACGCGUCUCCCUCCUAAGGAGAAGACUGCGGGUUCGAGUCCCGUACGGAACG

This data set covers variants of B1. Briefly: yeast fitness, log relative to wild type (ln ratio); higher = fitter; tRNA-Arg(CCU), competitive growth, 37 C, 1 M NaCl. Summed up:
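A combinatorial tRNA-Arg(CCU) variant library was carried on a HIS3 centromeric plasmid in BY4742 lacking the chromosomal gene, from two independent transformations. Pools grew 4 generations in SC-HIS at 30 °C, then ~6.5 generations (~26.5 h) in SC-HIS 1M NaCl at 37 °C, with three outputs per input. Variants were counted by 125 bp paired-end Illumina sequencing. Fitness is ln of each genotype's generations (OD-scaled log2 output/input frequency, inverse-variance weighted across replicates) over the wild-type's.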
On to GUUCCGUUGGCGUAAUGGUAACGCGUUUCCCUCCUAAGGAGAAGACUGCGGGUUCGAGUCCCGUAUGGAUUG [C27U C66U A70U C71U], for which the “yeast fitness (ln)” value was -0.276. In the case of ACUCCUUUGGCGUAAUGGUAACGCGUUUCCCUCCUAAGGAGAAGAUUGCGGGUUCGAGUCCCGUAUGGGUUG [G1A U2C G6U C27U C46U C66U A69G A70U C71U], the “yeast fitness (ln)” value was -0.518. Next, AUUCCGUUGGCGUAAUGGUAACGCGUUUCCCUCCUAAGGAGACGAUUGCGGGUUCGAGUCCCGUAAGGGUCG [G1A C27U A43C C46U C66A A69G A70U]: -0.352; GUUCCAUUGGCGUAAUGGUAACGCGUCUCCCUCCUAAGGAGAAGAUUGCGGGUUCGAGUCCCGUACGGAAUG [G6A C46U C71U]: -0.359; GGUCCGUUGGCGUAAUGGUAACGCGUCUCCCUCCUAAGGAGACGACUGCGGGUUCGAGUCCCGUAAGGAUUG [U2G A43C C66A A70U C71U]: -0.316. Consider GCUCCAUUGGCGUAAUGGUAACGCGUUUCCCUCCUAAGGAGACGAUUGCGGGUUCGAGUCCCGUACGGAUUG [U2C G6A C27U A43C C46U A70U C71U], for which the “yeast fitness (ln)” value was -0.113. Next, ACUCCAUUGGCGUAAUGGUAACGCGUCUCCCUCCUAAGGAGAAGAUUGCGGGUUCGAGUCCCGUAUGGGGUG [G1A U2C G6A C46U C66U A69G A70G C71U]: -0.0172; GGUCCUUUGGCGUAAUGGUAACGCGUCUCCCUCCUAAGGAGACGAUUGCGGGUUCGAGUCCCGUACGGAUCG [U2G G6U A43C C46U A70U]: -0.337; GGUCCGUUGGCGUAAUGGUAACGCGUUUCCCUCCUAAGGAGAAGAUUGCGGGUUCGAGUCCCGUAAGGGGCG [U2G C27U C46U C66A A69G A70G]: -0.163.

Consider GGUCCUUUGGCGUAAUGGUAACGCGUUUCCCUCCUAAGGAGAAGACUGCGGGUUCGAGUCCCGUAUGGGGCG [U2G G6U C27U C66U A69G A70G], for which the “yeast fitness (ln)” value is -0.375. GGUCCUUUGGCGUAAUGGUAACGCGUUUCCCUCCUAAGGAGACGACUGCGGGUUCGAGUCCCGUAUGGGACG [U2G G6U C27U A43C C66U A69G]: the “yeast fitness (ln)” value is -0.31. Regarding GUUCCAUUGGCGUAAUGGUAACGCGUUUCCCUCCUAAGGAGAAGAUUGCGGGUUCGAGUCCCGUAUGGAAUG [G6A C27U C46U C66U C71U], the “yeast fitness (ln)” value is -0.0799. Consider GGUCCUUUGGCGUAAUGGUAACGCGUUUCCCUCCUAAGGAGAAGACUGCGGGUUCGAGUCCCGUAAGGAACG [U2G G6U C27U C66A], for which the “yeast fitness (ln)” value was -0.0883. Next, ACUCCUUUGGCGUAAUGGUAACGCGUUUCCCUCCUAAGGAGACGAUUGCGGGUUCGAGUCCCGUAAGGAGCG [G1A U2C G6U C27U A43C C46U C66A A70G]: -0.15. Next, GGUCCAUUGGCGUAAUGGUAACGCGUCUCCCUCCUAAGGAGAAGACUGCGGGUUCGAGUCCCGUAAGGAUCG [U2G G6A C66A A70U]: -0.178. For GCUCCUUUGGCGUAAUGGUAACGCGUUUCCCUCCUAAGGAGACGACUGCGGGUUCGAGUCCCGUACGGAGUG [U2C G6U C27U A43C A70G C71U] the value was -0.324; for ACUCCUUUGGCGUAAUGGUAACGCGUUUCCCUCCUAAGGAGAAGAUUGCGGGUUCGAGUCCCGUAUGGAUCG [G1A U2C G6U C27U C46U C66U A70U], -0.128. On to AGUCCAUUGGCGUAAUGGUAACGCGUUUCCCUCCUAAGGAGACGAUUGCGGGUUCGAGUCCCGUACGGAGUG [G1A U2G G6A C27U A43C C46U A70G C71U], for which the “yeast fitness (ln)” value is -0.405. Take GUUCCUUUGGCGUAAUGGUAACGCGUCUCCCUCCUAAGGAGAAGAUUGCGGGUUCGAGUCCCGUAUGGGGUG [G6U C46U C66U A69G A70G C71U]: the “yeast fitness (ln)” value is -0.205. ACUCCUUUGGCGUAAUGGUAACGCGUCUCCCUCCUAAGGAGAAGAUUGCGGGUUCGAGUCCCGUACGGAUCG [G1A U2C G6U C46U A70U]: the “yeast fitness (ln)” value was -0.0682. Turning to GUUCCGUUGGCGUAAUGGUAACGCGUUUCCCUCCUAAGGAGACGAUUGCGGGUUCGAGUCCCGUAUGGGUUG [C27U A43C C46U C66U A69G A70U C71U], the “yeast fitness (ln)” value was -0.391. For GUUCCAUUGGCGUAAUGGUAACGCGUUUCCCUCCUAAGGAGAAGACUGCGGGUUCGAGUCCCGUACGGGUCG [G6A C27U A69G A70U] the value was -0.243. Regarding AUUCCGUUGGCGUAAUGGUAACGCGUCUCCCUCCUAAGGAGACGACUGCGGGUUCGAGUCCCGUAAGGAUUG [G1A A43C C66A A70U C71U], the “yeast fitness (ln)” value was -0.321. With GUUCCUUUGGCGUAAUGGUAACGCGUCUCCCUCCUAAGGAGAAGAUUGCGGGUUCGAGUCCCGUAUGGGUCG [G6U C46U C66U A69G A70U], the “yeast fitness (ln)” value was -0.235. GUUCCAUUGGCGUAAUGGUAACGCGUUUCCCUCCUAAGGAGAAGAUUGCGGGUUCGAGUCCCGUAUGGAGCG [G6A C27U C46U C66U A70G]: the “yeast fitness (ln)” value is -0.0516. In the case of GUUCCUUUGGCGUAAUGGUAACGCGUUUCCCUCCUAAGGAGAAGAUUGCGGGUUCGAGUCCCGUACGGGUUG [G6U C27U C46U A69G A70U C71U], the “yeast fitness (ln)” value was -0.457.

Regarding AGUCCAUUGGCGUAAUGGUAACGCGUUUCCCUCCUAAGGAGAAGACUGCGGGUUCGAGUCCCGUACGGGGCG [G1A U2G G6A C27U A69G A70G], the “yeast fitness (ln)” value was -0.428. As for GGUCCUUUGGCGUAAUGGUAACGCGUCUCCCUCCUAAGGAGACGACUGCGGGUUCGAGUCCCGUAUGGGUCG [U2G G6U A43C C66U A69G A70U], the “yeast fitness (ln)” value was -0.379. As to AUUCCAUUGGCGUAAUGGUAACGCGUUUCCCUCCUAAGGAGAAGAUUGCGGGUUCGAGUCCCGUAUGGGGUG [G1A G6A C27U C46U C66U A69G A70G C71U], the “yeast fitness (ln)” value is -0.698. For GUUCCAUUGGCGUAAUGGUAACGCGUCUCCCUCCUAAGGAGAAGACUGCGGGUUCGAGUCCCGUAUGGAAUG [G6A C66U C71U], the “yeast fitness (ln)” value is -0.0335. For GGUCCUUUGGCGUAAUGGUAACGCGUUUCCCUCCUAAGGAGACGAUUGCGGGUUCGAGUCCCGUAUGGGGCG [U2G G6U C27U A43C C46U C66U A69G A70G] the value was -0.318. Next, GCUCCUUUGGCGUAAUGGUAACGCGUCUCCCUCCUAAGGAGAAGAUUGCGGGUUCGAGUCCCGUACGGGUUG [U2C G6U C46U A69G A70U C71U]: -0.216; AGUCCGUUGGCGUAAUGGUAACGCGUCUCCCUCCUAAGGAGAAGACUGCGGGUUCGAGUCCCGUACGGGACG [G1A U2G A69G]: -0.104. As for GCUCCAUUGGCGUAAUGGUAACGCGUUUCCCUCCUAAGGAGAAGACUGCGGGUUCGAGUCCCGUAUGGGUCG [U2C G6A C27U C66U A69G A70U], the “yeast fitness (ln)” value is -0.138. Consider AUUCCGUUGGCGUAAUGGUAACGCGUUUCCCUCCUAAGGAGACGAUUGCGGGUUCGAGUCCCGUAUGGGGCG [G1A C27U A43C C46U C66U A69G A70G], for which the “yeast fitness (ln)” value was -0.188. Next, GGUCCAUUGGCGUAAUGGUAACGCGUUUCCCUCCUAAGGAGACGAUUGCGGGUUCGAGUCCCGUAUGGGUCG [U2G G6A C27U A43C C46U C66U A69G A70U]: -0.292; GUUCCGUUGGCGUAAUGGUAACGCGUCUCCCUCCUAAGGAGACGAUUGCGGGUUCGAGUCCCGUAUGGGGUG [A43C C46U C66U A69G A70G C71U]: -0.158; AGUCCGUUGGCGUAAUGGUAACGCGUUUCCCUCCUAAGGAGACGAUUGCGGGUUCGAGUCCCGUAUGGAGCG [G1A U2G C27U A43C C46U C66U A70G]: -0.172.
